INS-1E ATP HTS – protection of INS-1E cells from cytokine death, primary screen, ATP luminescence, single point. 20,000 compounds, 0.1% hits. AID 488910, 2010. protection from cytokine-induced ATP loss, % at 10 µM. INS-1E cytokine-induced death, 48 h; normalised: neutral wells 0, positive control 100;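 active = mean replicate protection from cytokine-induced ATP loss at least 50% and at least 75% of replicates each reaching 50%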
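Test system: INS-1E rat cells | Quantity: 8000 cells per well | Medium: Phenol-red-free RPMI with 5% fetal bovine serum | Reagent: Cytokine cocktail of IFN-γ, TNF-α and IL-1β | Doses: One compound concentration, pin transfer | Timing: 48 h co-treatment, 10 min post-lysis read | Technique: Luminescent ATP assay (CellTiter-Glo)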
A1 apoptosis 2 – A1 inhibitors via caspase activation, primary screen, cell-based, luminescence, HTS, two replicates | MEF A1-2A-BIM cells, caspase-Glo luminescence, 3 h; percent of clofoctol response, DMSO zero | caspase activation, % (no concentration beside the values) | 24,000 tested, under 10 active | AID 2465, 2010; in the data active = caspase activation above about 5.9%
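Test system – A1-2A-BIM-expressing MEF cells · Input – 2500 cells/well · Medium – RPMI-1640 growth medium with 10% FBS · Compound dosing – 50 nL pinned compound · Timing – 3 h compound exposure at 37 °C · Technique – Caspase-Glo luminescence (DEVD substrate) · Evaluation – Caspase-3/7 activity from luminescence increase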
T cruzi HTS – inhibitors of intracellular Trypanosoma cruzi, primary screen, cell-based, plate reader, single point, set 2; intracellular Trypanosoma cruzi in host cells; activity score (inhibition), % at 5.01 µM; 22,000 compounds, 4.9% hits; in the data active = activity score above about 55%;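 also: parasites and compound incubated about four days before reading; 0% = median of neutral control wells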
Starred values were filed as active, the others as inactive; · = no result given. The full list was thinned out, with hits kept by preference.

SMILES	INS-1E ATP HTS	A1 apoptosis 2	T cruzi HTS
C[C@H](CO)N1C[C@H](C)[C@H](CN(C)Cc2ccc(C(F)(F)F)cc2)Oc2ccc(NS(=O)(=O)c3ccccc3)cc2CC1=O	1.9	·	5.9
CC(C)(C)OC(=O)NC1(/C=N/NC(=O)CCCCCCC(=O)Nc2ccccc2O)CCCC1	9.7	·	6.1
C[C@@H]1CN([C@@H](C)CO)C(=O)Cc2cc(NC(=O)Nc3cccc4ccccc34)ccc2O[C@@H]1CN(C)C(=O)Nc1ccc(C(F)(F)F)cc1	-30.3	0.8	46.0
O=C(CCCCCC(=O)Nc1ccccc1O)N/N=C/c1ccc(O)c(F)c1	6.8	·	-22.2
C[C@H]1CN([C@@H](C)CO)C(=O)c2cc(N(C)C)ccc2O[C@@H]1CN(C)Cc1ccc(C(=O)Nc2ccccc2N)cc1	29.3	·	33.8
C[C@@H]1CN([C@H](C)CO)C(=O)c2cccc(NC(=O)c3ccncc3)c2O[C@H]1CN(C)CC1CCCCC1	-2.5	-0.1	84.4*
C[C@H]1CN([C@@H](C)CO)C(=O)c2cc(NC(=O)Nc3ccccc3)ccc2O[C@H]1CN(C)Cc1ccc(C(=O)Nc2ccccc2N)cc1	-7.1	·	54.4
C[C@H](CO)N1C[C@H](C)[C@H](CN(C)Cc2cccc(C(F)(F)F)c2)Oc2ncc(-c3cccc(F)c3)cc2C1=O	·	0.4	65.1*
C[C@H](CO)N1C[C@H](C)[C@H](CN(C)Cc2ccc3c(c2)OCO3)Oc2ncc(-c3ccc(F)cc3)cc2C1=O	·	0.3	18.5
O=C(N=NC=C1C=CN(O)C=C1)c1ccccn1	-3.6	-0.4	-32.9
NC(=O)C1CCCN(/[N+]([O-])=N/OCCBr)C1 (stereo not drawn)	·	0.2	·
Cc1noc(C)c1S(=O)(=O)Nc1ccc2c(c1)C(=O)N([C@H](C)CO)C[C@H](C)[C@H](CN(C)Cc1ccc(C(F)(F)F)cc1)O2	-12.1	·	63.1*
C[C@@H]1CN([C@@H](C)CO)C(=O)Cc2cc(NS(=O)(=O)c3ccc(F)cc3)ccc2O[C@H]1CN(C)Cc1ccccc1	·	-0.5	·
O=C(O)CCCCCCC(=O)N/N=C/c1ccccc1O	-5.5	1.1	-16.2
COc1ccc(S(=O)(=O)Nc2ccc3c(c2)CC(=O)N([C@@H](C)CO)C[C@H](C)[C@H](CN(C)Cc2ccc(Cl)c(Cl)c2)O3)cc1	-21.3	·	73.2*
COc1ccc(NC(=O)Nc2ccc3c(c2)CC(=O)N([C@@H](C)CO)C[C@H](C)[C@H](CN(C)S(=O)(=O)c2ccc(C)cc2)O3)cc1	-9.7	1.9	1.4
C[C@@H]1CN([C@H](C)CO)C(=O)c2cccc(NC(=O)c3ccncc3)c2O[C@H]1CN(C)Cc1ccc(-c2ccccc2)cc1	-22.2	·	83.8*
C[C@@H]1CN([C@H](C)CO)C(=O)Cc2cc(NC(=O)Nc3ccc(C(F)(F)F)cc3)ccc2O[C@@H]1CN(C)Cc1ccc(Oc2ccccc2)cc1	-35.0	0.7	79.8*
CCCC(O)C#Cc1cnc2c(c1)C(=O)N([C@H](C)CO)C[C@H](C)[C@H](CN(C)S(=O)(=O)c1cccc(OC)c1)O2 (stereo partly drawn)	·	·	14.5
NC(=O)COc1ccc(/C=N/NC(=O)c2ccccc2O)cc1	-18.6	-0.4	-8.4
Cc1ccc(S(=O)(=O)Nc2ccc3c(c2)CC(=O)N([C@@H](C)CO)C[C@@H](C)[C@@H](CN(C)S(=O)(=O)c2cccs2)O3)cc1	-0.5	·	37.7
C[C@@H]1CN([C@@H](C)CO)C(=O)c2cccc(NC(=O)CCCCCC(=O)Nc3ccccc3N)c2O[C@H]1CN(C)Cc1ccc(Oc2ccccc2)cc1	-3.0	-0.1	83.9*
C[C@@H]1CCCCO[C@H](CN(C)C(=O)Nc2ccc(C(F)(F)F)cc2)[C@@H](C)CN([C@H](C)CO)C(=O)c2cc(NC(=O)CCC(F)(F)F)ccc2O1	-11.9	1.5	66.5*
O=C(NO)c1cccc(C(=O)N/N=C/c2cccc(B(O)O)c2)c1	2.7	-0.1	-21.9
COc1ccc([Si](C)(C)[C@H]2[C@H](CCO)O[C@@]3(C(=O)N(Cc4cccc(N5CCC5=O)c4)c4ccccc43)[C@@H]2C)cc1	·	-2.5	·
SMILES	INS-1E ATP HTS	A1 apoptosis 2	T cruzi HTS
COC(=O)CCCCCCC(=O)N/N=C/c1cccc(Oc2ccccc2)c1	2.8	·	-6.0
C[C@@H]1CN([C@H](C)CO)C(=O)Cc2cc(NS(=O)(=O)c3ccc(F)cc3)ccc2O[C@H]1CN(C)Cc1ccc(C(F)(F)F)cc1	-13.4	0.9	47.8
O=C(N/N=C/c1cccc(OCCO)c1)c1ccccn1	-38.8	-10.6	-24.8
C[C@@H]1CCCCO[C@H](CN(C)C(=O)Nc2ccc(C(F)(F)F)cc2)[C@@H](C)CN([C@H](C)CO)C(=O)c2cc(NC(=O)NC3CCCCC3)ccc2O1	-4.0	·	67.8*
O=C(N/N=C/c1ccc(Oc2ccccc2)cc1)c1ccccc1O	4.8	-6.1	6.1
C[C@@H]1CN([C@H](C)CO)C(=O)c2cc(NC(=O)Nc3ccc(F)cc3)ccc2O[C@@H](C)CCCCO[C@H]1CN(C)C(=O)Nc1ccc(C(F)(F)F)cc1	·	-0.1	·
O=C(O)CCCCCC(=O)N/N=C/CCC1CCCCC1	-5.9	2.0	-17.3
C[C@H](CO)N1C[C@H](C)[C@H](CN(C)Cc2ccccc2)Oc2ccc(NC(=O)Nc3ccc(F)cc3)cc2CC1=O	-9.0	0.0	-40.3
Cc1[nH]cnc1/C=N/NC(=O)c1ccccn1	-117.5	-1.5	47.7
C[C@@H]1CN([C@@H](C)CO)C(=O)Cc2cc(NC(=O)Nc3ccc(C(F)(F)F)cc3)ccc2O[C@@H]1CN(C)S(=O)(=O)c1ccc(Cl)cc1	-22.6	·	80.5*
O=C(NO)c1ccc(C(=O)N/N=C/c2ccc(-c3ccccc3)cc2)cc1	-18.4	-7.1	-3.6
Cc1ccc(S(=O)(=O)N(C)C[C@@H]2Oc3ncc(C#CCN(C)C)cc3C(=O)N([C@H](C)CO)C[C@@H]2C)cc1	·	·	23.2
C[C@@H]1CN([C@H](C)CO)C(=O)Cc2cc(NS(=O)(=O)c3ccccc3)ccc2O[C@H]1CN(C)Cc1ccc(Cl)c(Cl)c1	-9.8	-1.0	73.1*
C[C@H](CO)N1C[C@H](C)[C@H](CN(C)C)Oc2ncc(-c3cc4ccccc4o3)cc2C1=O	·	0.0	85.3*
COC(=O)CCCCCCC(=O)N/N=C/c1ccccc1C	2.4	·	-5.1
O=C(O)CCCCCCC(=O)N/N=C/c1cc(Br)ccc1O	10.6	-0.5	-11.2
C[C@H]1CN([C@@H](C)CO)C(=O)Cc2cc(NC(=O)NC3CCCCC3)ccc2O[C@@H]1CN(C)S(=O)(=O)c1cccs1	2.4	0.9	-5.6
C[C@@H]1CN([C@@H](C)CO)C(=O)c2cccc(NC(=O)c3ccc(-c4nccs4)cc3)c2O[C@@H]1CN(C)C(=O)Nc1ccc(C(F)(F)F)cc1	-86.8	-0.6	66.3*
C[C@@H]1CCCCO[C@H](CN(C)C(=O)Nc2ccc(C(F)(F)F)cc2)[C@@H](C)CN([C@H](C)CO)C(=O)c2cc(NC(=O)C3CCCCC3)ccc2O1	-28.2	·	72.0*
C[C@@H]1CN([C@H](C)CO)C(=O)c2cccc(NC(=O)c3ccncc3)c2O[C@H]1CN(C)Cc1ccccc1	10.2	·	80.5*
